pIC50, pKd, pKi: −log10 of the molar value. Activity calls are given as the source filed them. The calls are words filed in the database; no cut-off is given here.
How the values were obtained:
Leishmania donovani [1] = test: Antileishmanial activity against promastigote stage of Leishmania donovani MHOM/NP/02/BPK282/0c14 assessed as parasite growth inhibition after 72 hrs by Alamar blue assay; assay type: functional, organism-based; conditions: MHOM/NP/02/BPK282/0c14, 72 h
How it was run: (§1)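 Late log/stationary promastigotes were seeded at 10^6/mL in HOMEM with 20% FBS and exposed to compounds at 40–1.6 µM for 72 h at 26 °C, from 8 mM DMSO stocks. AlamarBlue was then added for 24 h at 26 °C, and absorbance was read at 550 and 630 nm. Runs were in duplicate. IC50/72h is the mean of two independent determinations.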

[2] = Cytotoxicity against African green monkey Vero cells after 72 hrs by Alamar blue assay; assay type: cell-based; conditions: chlorocebus sabaeus
How it was run: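 Vero cells were seeded at 10^5/mL in MEM with 10% FBS and exposed to compounds up to 600 µM for 72 h at 37 °C, 5% CO2. AlamarBlue was added for 24 h at 37 °C, with absorbance read at 550 and 630 nm. Duplicates. CC50/72h determined.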

[3] = Selectivity index, ratio of CC50 for African green monkey Vero cells to IC50 for Leishmania donovani MHOM/NP/02/BPK282/0c14; assay type: toxicity; conditions: read-out: Ratio CC50/IC50
How it was run: (§2)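 Selectivity index calculated as CC50/72h in Vero (16) or THP-1 (17) cells divided by IC50/72h against L. donovani promastigotes.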

[4] = Cytotoxicity against human THP1 cells after 72 hrs by Alamar blue assay; assay type: cell-based; conditions: THP-1 cells
How it was run: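 THP-1 cells were seeded at 10^5 cells/mL in RPMI-1640 with 10% FBS and adhered with 0.1 µM PMA, then exposed to compounds for 72 h at 37 °C, 5% CO2. AlamarBlue was added for 24 h at 37 °C, with absorbance read at 550 and 630 nm. Duplicates. CC50/72h determined.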

[5] = Selectivity index, ratio of CC50 for human THP1 cells to IC50 for Leishmania donovani MHOM/NP/02/BPK282/0c14; assay type: toxicity; conditions: THP-1 cells, read-out: Ratio CC50/IC50; how it was run: as §2
Leishmania tropica = test: Antileishmanial activity against promastigote stage of Leishmania tropica MHOM/SU/74/K27 assessed as parasite growth inhibition after 72 hrs by Alamar blue assay; assay type: functional, organism-based; conditions: MHOM/SU/74/K27, 72 h; how it was run: as §1
Leishmania major = test: Antileishmanial activity against promastigote stage of Leishmania major MHOM/SU/73/5-ASKH assessed as parasite growth inhibition after 72 hrs by Alamar blue assay; assay type: functional, organism-based; how it was run: as §1
Leishmania infantum = test: Antileishmanial activity against promastigote stage of Leishmania infantum MHOM/TN/80/IPT1 assessed as parasite growth inhibition after 72 hrs by Alamar blue assay; assay type: functional, organism-based; conditions: MHOM/TN/80/IPT1, 72 h; how it was run: as §1
Leishmania donovani [6] = test: Antileishmanial activity against amastigote stage of Leishmania donovani MHOM/NP/02/BPK282/0c14 infected in human THP1 cells assessed as parasite growth inhibition after 72 hrs by Giemsa staining-based assay; assay type: functional, organism-based; conditions: MHOM/NP/02/BPK282/0c14, THP-1, 72 h
How it was run: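 THP-1 cells at 10^5 cells/mL differentiated with 0.1 µM PMA for 48 h at 37 °C, 5% CO2, then infected with stationary-phase promastigotes. After 24 h, compounds were added at 40–1.5 µM for 72 h. Wells were Giemsa-stained, and the infectivity index (% infected macrophages × mean amastigotes per macrophage) was counted on ≥100 cells in duplicate cultures. IC50/72h determined.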

[7] = Binding affinity to Leishmania spp. trypanothione reductase by surface plasmon resonance analysis; set-up: species or system Leishmania sp.
How it was run: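 Recombinant L. infantum TR was amine-coupled to ~2000 RU on a carboxyl sensor chip. Analytes in HBS pH 7.4 + 1% DMSO were given as FastStep serial doubling injections from 1.56 to 100 µM, followed by dissociation after 100 s. A protein-free surface served as control. Sensorgrams are averages of three experiments. KD came from Scatchard plots and a global 1:1 binding fit.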

[8] = Competitive inhibition of Leishmania spp. trypanothione reductase in presence of 75 to 400 uM TS2 by Dixon plot analysis; set-up: species or system Leishmania sp.
How it was run: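 Recombinant L. infantum TR at 40 nM was equilibrated for 2 min at 25 °C with TS2 (75–400 µM) and inhibitor (30 nM–1 µM). The reaction was started with 40 µM NADPH, and NADPH oxidation was followed as A340 decrease (ε 6,222 M−1 cm−1). A Dixon plot was built by linear regression of reciprocal fitted rates against inhibitor concentration.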

Leishmania sp. = test: Potency index, ratio of Sb3+ Ki to test compound Ki for Leishmania spp. trypanothione reductase
[9] = Safety index, ratio of test compound CC50 to amphotericin B CC50 for African green monkey Vero cells; assay type: ADME, cell-based; conditions: chlorocebus sabaeus
[10] = Safety index, ratio of test compound CC50 to amphotericin B CC50 for human THP1 cells; assay type: ADME, cell-based; conditions: THP-1 cells
[11] = Ratio of IC50 for promastigote stage of Leishmania donovani MHOM/NP/02/BPK282/0c14 to Ki for Leishmania spp. trypanothione reductase
[12] = Ratio of IC50 for amastigote stage of Leishmania donovani MHOM/NP/02/BPK282/0c14 to Ki for Leishmania spp. trypanothione reductase
Leishmania donovani [13] = test: Antileishmanial activity against promastigote stage of Leishmania donovani MHOM/NP/02/BPK282/0c14 assessed as parasite growth inhibition up to 40 uM after 72 hrs by Alamar blue assay; assay type: functional, organism-based; how it was run: as §1

Row | Compound | pIC50 (Leishmania donovani [1]) | CC50 at 72 h [2] | selectivity ratio [3] | CC50 at 72 h [4] | selectivity ratio [5] | growth inhibition (GI) (Leishmania donovani [13]) | also measured
1 | COc1cc(OCC=C(C)C)ccc1C(=O)/C=C/c1ccc([N+](=O)[O-])cc1 | 5.52 | 600 µM | 200 | 600 µM | 200 |  | pIC50 (Leishmania tropica): 5.28; pIC50 (Leishmania major): 5.48; pIC50 (Leishmania infantum): 5.80; pIC50 (Leishmania donovani [6]): 4.85; pKd [7]: 6.22; pKi [8]: 6.35; Ratio Ki (Leishmania sp.): 3; selectivity ratio [9]: 3; selectivity ratio [10]: 3; Ratio [11]: 6; Ratio [12]: 30
2 | COc1cc(OCC=C(C)C)ccc1C(=O)/C=C/c1ccc(Br)cc1 | 4.80 | 600 µM | 37.5 | 100 µM | 6.3 |  | 
3 | CC(C)=CCOc1ccc(C(=O)/C=C/c2ccccc2)c(OCC=C(C)C)c1 |  |  |  |  |  | inactive | 
4 | CC(C)=CCOc1ccc(C(=O)/C=C/c2cccnc2)c(O)c1 | 5.07 | 210 µM | 24.7 | 100 µM | 11.8 |  | 
5 | C#CCOc1ccc(C(=O)/C=C/c2ccc(OC)cc2)c(OCC#C)c1 |  |  |  |  |  | inactive | 
6 | C#CCOc1ccc(C(=O)/C=C/c2ccc([N+](=O)[O-])cc2)c(OCC#C)c1 |  |  |  |  |  | inactive | 
7 | C#CCOc1ccc(C(=O)/C=C/c2cccnc2)c(OCC#C)c1 | 5.40 | 6 µM | 1.5 | 15 µM | 3.8 |  | 
8 | C#CCOc1ccc(C(=O)/C=C/c2cccnc2)c(OC)c1 | 5.02 | 15 µM | 1.6 | 16 µM | 1.7 |  | 
9 | C#CCOc1ccc(C(=O)/C=C/c2cccnc2)c(O)c1 | 4.76 | 40 µM | 2.3 | 25 µM | 1.4 |  | 
10 | C#CCOc1ccc(C(=O)/C=C/c2ccc(OC)c(OC)c2)c(OC)c1 |  |  |  |  |  | inactive | 
11 | C#CCOc1ccc(C(=O)/C=C/c2ccc(F)cc2)c(OCC#C)c1 | 4.90 | 600 µM | 48 | 600 µM | 48 |  | pIC50 (Leishmania tropica): 4.89; pIC50 (Leishmania major): 5.00; pIC50 (Leishmania infantum): 5.80; pIC50 (Leishmania donovani [6]): 5.35; pKd [7]: 5.62; selectivity ratio [9]: 3; selectivity ratio [10]: 3
12 | C#CCOc1ccc(C(=O)/C=C/c2ccncc2)c(OC)c1 | 5.40 | 20 µM | 5 | 16 µM | 4 |  | 
13 | COc1cc(OCC=C(C)C)ccc1C(=O)/C=C/c1cccnc1 | 4.98 | 22 µM | 2 | 40 µM | 3.8 |  | 
14 | COc1cc(OCC=C(C)C)ccc1C(=O)/C=C/c1ccc(F)cc1 |  |  |  |  |  | inactive | 
15 | COc1ccc(/C=C/C(=O)c2ccc(OCC=C(C)C)cc2OC)cc1OC |  |  |  |  |  | inactive | 
16 | COc1cc(OCC=C(C)C)ccc1C(=O)/C=C/c1ccc(NC(C)=O)cc1 |  |  |  |  |  | inactive | 

Row | Compound | pIC50 (Leishmania donovani [1]) | CC50 at 72 h [2] | selectivity ratio [3] | CC50 at 72 h [4] | selectivity ratio [5] | growth inhibition (GI) (Leishmania donovani [13]) | also measured
17 | CC(C)=CCOc1ccc(C(=O)/C=C/c2ccncc2)c(O)c1 | 5.30 | 40 µM | 8 | 16 µM | 3.2 |  | 
18 | C#CCOc1ccc(C(=O)/C=C/c2ccc([N+](=O)[O-])cc2)c(OC)c1 |  |  |  |  |  | inactive | 
19 | CC(=O)Oc1cc(OCC=C(C)C)ccc1C(=O)/C=C/c1ccccc1 |  |  |  |  |  | inactive | 
20 | C#CCOc1ccc(C(=O)/C=C/c2cc(OC)c(OC)c(OC)c2)c(OC)c1 |  |  |  |  |  | inactive | 
21 | C#CCOc1ccc(C(=O)/C=C/c2ccc(OC)c(OC)c2)c(OCC#C)c1 |  |  |  |  |  | inactive | 
22 | COc1cc(OCC=C(C)C)ccc1C(=O)/C=C/c1ccncc1 | 4.98 | 16 µM | 1.5 | 16 µM | 1.5 |  | 
23 | C#CCOc1ccc(C(=O)/C=C/c2ccc(Br)cc2)c(OCC#C)c1 | 4.82 | 420 µM | 28 | 25 µM | 1.6 |  | 
24 | COc1cc(OCC=C(C)C)ccc1C(=O)/C=C/c1ccccc1 | 4.82 | 50 µM | 3.3 | 50 µM | 3.3 |  | 
25 | COc1cc(OCC=C(C)C)ccc1C(=O)/C=C/c1ccco1 |  |  |  |  |  | inactive | 
26 | C#CCOc1ccc(C(=O)/C=C/c2ccc(Br)cc2)c(OC)c1 | 4.67 | 100 µM | 4.6 | 100 µM | 4.6 |  | 
27 | CC(C)=CCOc1ccc(C(=O)/C=C/c2ccccc2)c(O)c1 |  |  |  |  |  | inactive | 
28 | COc1cc(OCC=C(C)C)ccc1C(=O)/C=C/c1cc(OC)c(OC)c(OC)c1 | 4.96 | 40 µM | 3.6 | 25 µM | 2.3 |  | 
29 | C#CCOc1ccc(C(=O)/C=C/c2cc(OC)c(OC)c(OC)c2)c(OCC#C)c1 |  |  |  |  |  | inactive | 
30 | COc1ccc(/C=C/C(=O)c2ccc(OCC=C(C)C)cc2OC)cc1 |  |  |  |  |  | inactive | 
31 | C[C@@H]1[C@H](O)[C@@H](C)/C=C/C=C/C=C/C=C/C=C/C=C/C=C/[C@H](O[C@@H]2O[C@H](C)[C@@H](O)[C@H](N)[C@@H]2O)C[C@@H]2O[C@](O)(C[C@@H](O)C[C@@H](O)[C@H](O)CC[C@@H](O)C[C@@H](O)CC(=O)O[C@H]1C)C[C@H](O)[C@H]2C(=O)O [AMPHOTERICIN B] | 6.52 | 200 µM | 666 | 200 µM | 666 |  | 
32 | C#CCOc1ccc(C(=O)/C=C/c2ccncc2)c(OCC#C)c1 | 5.15 | 10 µM | 1.4 | 11 µM | 1.6 |  | 

— ChEMBL document CHEMBL4152258, “Identification of chalcone-based antileishmanial agents targeting trypanothione reductase” (Eur J Med Chem, 2018)
